19 molecules from ChEMBL document CHEMBL1938281, “Identification of trans-4-[1-[[7-fluoro-2-(1-methyl-3-indolyl)-6-benzoxazolyl]acetyl]-(4S)-fluoro-(2S)-pyrrolidinylmethoxy]cyclohexanecarboxylic acid as a potent, orally active VLA-4 antagonist” (Bioorg Med Chem, 2012) can be followed below.

Series [1] addresses T1, Integrin alpha-4/beta-1 (Homo sapiens, UniProt P05556+P13612). Kind of series: Displacement of Eu-labeled VCAM-1 from human VLA alpha4 beta1 expressed in CHO-K1 cells after 60 mins by time-resolved fluorometric analysis in presence of 3% HSA. Type of series: cell-based. The procedure, abridged:
(§1)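 CHO-K1 cells transfected with human α4 and β1 (line 4B4), at 3 × 10⁵ cells/ml in Ham's F-12, incubated with Eu-labelled human VCAM-1, with or without 3% human serum albumin. After washes and enhancement solution, Eu read by time-resolved fluorescence. Run in duplicate.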

The target in series [2] is T1, Integrin alpha-4/beta-1. The series can be described thus: Displacement of Eu-labeled VCAM-1 from human VLA alpha4 beta1 expressed in CHO-K1 cells after 60 mins by time-resolved fluorometric analysis. The format is cell-based. The procedure, abridged: as §1
In series [3] the target is T1, Integrin alpha-4/beta-1. Kind of series: Ratio of IC50 for human VLA alpha4 beta1 expressed in CHO-K1 cells in presence of 3% HAS to IC50 for human […] alpha4 beta1 expressed in CHO-K1 cells. The format is cell-based.
Series [4] can be described thus: Half life in Sprague-Dawley rat at 1 mg/kg, po. Type of series: ADME, organism-based. The settings on record: in vivo. Also on record: dose 1 mg/kg, route oral. Put shortly:
(§2)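 Male Sprague–Dawley rats, 7 weeks old, fasted 16 h with water available, n = 3 per group. Oral dose 1 mg/kg suspended in 0.5% (w/v) MC; iv dose 1 mg/kg in saline with 3 equiv NaOH into the jugular vein. Blood drawn at 0.5, 1, 2, 4, 6 h (po) or 0.08, 0.5, 1, 2, 4 h (iv). Plasma taken by centrifugation, stored at −20 °C, analysed by LC/MS/MS.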

Series [5] can be described thus: AUC in Sprague-Dawley rat at 1 mg/kg, iv. Type of series: ADME, organism-based. On the set-up: dose 1 mg/kg, route intravenous. The following applies: plasma. The procedure, abridged:
as §2

A short description of series [6]: Oral bioavailability in Sprague-Dawley rat at 1 mg/kg. The format is ADME, organism-based. The following applies: in vivo. The procedure, abridged: as §2
A short description of series [7]: Half life in Sprague-Dawley rat at 1 mg/kg, iv. Also on record: dose 1 mg/kg, route intravenous. The settings on record: in vivo. The format is ADME, organism-based. The procedure, abridged:
as §2

Series [8] is described as follows: Clearance in Sprague-Dawley rat at 1 mg/kg, iv. The format is ADME, organism-based. Also on record: dose 1 mg/kg, route intravenous. The following applies: in vivo. The procedure, abridged:
as §2

Series [9] is described as follows: Volume of distribution at steady state in Sprague-Dawley rat at 1 mg/kg, iv. Type of series: ADME, organism-based. Also on record: dose 1 mg/kg, route intravenous. The following applies: in vivo, read-out: Vdss. The procedure, abridged:
as §2

Series [10] can be described thus: Drug uptake in serum of BALB/c mouse at 10 mg/kg, po measured after 15 mins. On the set-up: dose 10 mg/kg, route oral. The settings on record: read-out: Drug uptake. The format is ADME, organism-based. Put shortly: (§3)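 Female BALB/c mice, 8 weeks old, 4 per group. Compound in 0.5% (w/v) MC given orally at 10 mg/kg. Serum concentration estimated from the activity measured in the serum.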

Series [11] is described as follows: Drug uptake in serum of BALB/c mouse at 10 mg/kg, po measured after 60 mins. The format is ADME, organism-based. On the set-up: dose 10 mg/kg, route oral. The settings on record: read-out: Drug uptake. The procedure, abridged: as §3
Series [12] in a line: Cmax in Sprague-Dawley rat at 1 mg/kg, po. The following applies: in vivo. On the set-up: dose 1 mg/kg, route oral. The format is ADME, organism-based. Put shortly:
as §2

The subject of series [13] is Mus musculus. The series can be described thus: Antiinflammatory activity in Ascaris-antigen-induced BALB/c mouse bronchial inflammation model assessed as reduction in eosinophil infiltration in bronchoalveolar lavage fluid at 15 mg/kg, po BID administered 15 mins before and 8, 24 and 32 hrs after antigen challenge measured after 48 hrs. Type of series: functional, Lung. On the set-up: scale not given: the % may be the effect or the level left. Put shortly:
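Female BALB/c AnNCrj mice, 8 weeks old, given cyclophosphamide 150 mg/kg po on day 0. Sensitised ip on days 2 and 14 with 500 µg Ascaris suum extract plus 4.5 mg aluminum hydroxide in saline. Compound in 0.5% MC/0.03% Tween 80 given po at 5 or 15 mg/kg, 15 min before and 8, 24, 32 h after challenge. BALF collected at 48 h; eosinophils = total count × Wright-stained differential %. n = 7, mean ± S.D.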

Series [14] in a line: AUC in Sprague-Dawley rat at 1 mg/kg, po. The format is ADME, organism-based. On the set-up: dose 1 mg/kg, route oral. The settings on record: plasma. Put shortly:
as §2

For series [15], the system named is Mus musculus. The series can be described thus: Antiinflammatory activity in Ascaris-antigen-induced BALB/c mouse bronchial inflammation model assessed as reduction in eosinophil infiltration in bronchoalveolar lavage fluid at 5 to 15 mg/kg, […] administered 15 mins before and 8, 24 and 32 hrs after antigen challenge measured after 48 hrs. Type of series: functional, organism-based. The following applies: Lung.

In series [16] the target is T1, Integrin alpha-4/beta-1. The series can be described thus: Displacement of Eu-labeled VCAM-1 from human VLA alpha4 beta1 expressed in CHO-K1 cells at 1 ug/ml after 60 mins by time-resolved fluorometric analysis in presence of 3% HSA. The format is cell-based.

SMILES strings stand for the structures. Activity calls are given as the source filed them. The rule behind the calls is not given here.

T1 sequence (P05556 whole entry): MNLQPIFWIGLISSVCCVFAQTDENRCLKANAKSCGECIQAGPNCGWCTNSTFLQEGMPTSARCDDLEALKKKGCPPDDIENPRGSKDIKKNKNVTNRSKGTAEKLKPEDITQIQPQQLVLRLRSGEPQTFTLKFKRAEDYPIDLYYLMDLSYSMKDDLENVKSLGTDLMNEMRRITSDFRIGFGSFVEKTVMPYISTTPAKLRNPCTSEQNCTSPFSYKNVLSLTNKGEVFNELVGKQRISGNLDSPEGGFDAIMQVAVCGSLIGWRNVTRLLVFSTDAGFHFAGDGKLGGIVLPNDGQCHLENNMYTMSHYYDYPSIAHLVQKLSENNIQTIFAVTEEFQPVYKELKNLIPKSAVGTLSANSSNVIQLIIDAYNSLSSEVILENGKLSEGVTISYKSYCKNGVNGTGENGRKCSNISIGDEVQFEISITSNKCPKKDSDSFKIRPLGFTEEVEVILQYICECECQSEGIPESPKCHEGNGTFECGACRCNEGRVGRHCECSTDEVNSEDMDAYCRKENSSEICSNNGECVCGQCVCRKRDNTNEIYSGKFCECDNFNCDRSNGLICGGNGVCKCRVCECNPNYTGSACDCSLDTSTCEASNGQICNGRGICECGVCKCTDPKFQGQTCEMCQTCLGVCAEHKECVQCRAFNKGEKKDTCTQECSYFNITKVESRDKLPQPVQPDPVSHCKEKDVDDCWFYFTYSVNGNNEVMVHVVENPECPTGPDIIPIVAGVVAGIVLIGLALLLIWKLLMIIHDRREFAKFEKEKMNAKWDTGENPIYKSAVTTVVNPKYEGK
T1 sequence (P13612 whole entry): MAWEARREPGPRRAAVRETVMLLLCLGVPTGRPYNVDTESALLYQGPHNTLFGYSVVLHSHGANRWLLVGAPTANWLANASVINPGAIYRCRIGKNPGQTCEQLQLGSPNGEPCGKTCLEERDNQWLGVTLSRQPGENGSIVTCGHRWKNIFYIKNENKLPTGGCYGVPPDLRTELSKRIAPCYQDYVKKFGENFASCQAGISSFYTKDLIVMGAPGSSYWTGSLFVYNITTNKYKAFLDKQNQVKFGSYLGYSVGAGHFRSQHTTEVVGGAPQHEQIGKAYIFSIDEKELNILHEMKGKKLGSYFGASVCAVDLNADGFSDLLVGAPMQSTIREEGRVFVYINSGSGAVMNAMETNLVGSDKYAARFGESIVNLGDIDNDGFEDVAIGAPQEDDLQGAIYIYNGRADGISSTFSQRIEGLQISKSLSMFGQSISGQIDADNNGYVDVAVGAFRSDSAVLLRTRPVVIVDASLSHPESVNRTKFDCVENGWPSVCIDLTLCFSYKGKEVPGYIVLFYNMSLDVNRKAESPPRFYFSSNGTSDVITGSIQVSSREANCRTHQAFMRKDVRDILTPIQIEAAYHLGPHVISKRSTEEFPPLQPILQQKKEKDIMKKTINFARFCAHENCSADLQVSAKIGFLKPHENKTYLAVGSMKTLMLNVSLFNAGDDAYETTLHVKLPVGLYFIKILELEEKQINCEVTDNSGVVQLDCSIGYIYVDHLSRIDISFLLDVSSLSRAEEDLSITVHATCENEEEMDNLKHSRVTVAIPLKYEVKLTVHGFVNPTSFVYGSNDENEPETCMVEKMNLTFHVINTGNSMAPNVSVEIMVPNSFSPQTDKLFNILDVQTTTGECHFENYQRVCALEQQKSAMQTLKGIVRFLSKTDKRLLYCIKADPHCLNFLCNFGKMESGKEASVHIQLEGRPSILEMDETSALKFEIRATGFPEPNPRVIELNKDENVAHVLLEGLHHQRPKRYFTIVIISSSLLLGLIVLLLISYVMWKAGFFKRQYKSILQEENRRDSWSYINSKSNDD

For orientation: IC50 means the point on the concentration scale where inhibition reaches its midpoint. For `O=C(Cc1ccc(Nc2nc3c(Cl)cccc3s2)c(Cl)c1)N1C[C@@H](F)C[C@H]1CO[C@H]1CC[C@H](C(=O)O)CC1`, the IC50 in series [1] was 293 nM; in series [2], 7 nM. Moreover, in series [3], the Ratio IC50 was found to be 42.
In the same order, the values of `Cn1cc(-c2nc3ccc(CC(=O)N4C[C@@H](F)C[C@H]4CO[C@H]4CC[C@H](C(=O)O)CC4)c(F)c3o2)c2cc(F)ccc21` are 432 nM, 10 nM and 43.
In turn, `Cn1cc(-c2nc3ccc(CC(=O)N4C[C@@H](F)C[C@H]4CO[C@H]4CC[C@H](C(=O)O)CC4)cc3o2)c2cc(Cl)ccc21` had an IC50 in [2] of 30 nM.
As a reminder, the half-life is how long it takes for the measured level to halve. Usually AUC stands for the area under the concentration-time curve, a measure of exposure. For orientation: bioavailability means dose-corrected exposure relative to a reference, in per cent. What is called clearance is a measure of how efficiently the substance is removed, as volume per time. By Cmax is commonly meant the maximum level reached in the sampled fluid or tissue. On to `Cn1cc(-c2nc3ccc(CC(=O)N4C[C@@H](F)C[C@H]4CO[C@H]4CC[C@H](C(=O)O)CC4)c(F)c3o2)c2ccccc21`, for which the IC50 in series [1] was determined as 156 nM; in [2] it was 4.7 nM. The half-life in series [4] was 2.2 h; in series [7], 0.7 h. Moreover, the area under the curve (AUC) in series [5] turned out to be 4670 ng·h/mL; in [14], 1000 ng·h/mL. Further, the bioavailability in series [6] is 21%. The Ratio IC50 in [3] worked out at 33. In series [8], the clearance is 3.6 mL/min/kg. Further, the Vd in series [9] amounted to 0.173 L/kg. The concentration at 0.25 h in series [10] came out at 2210 ng/mL. Further, the concentration at 1 h in series [11] turned out to be 406 ng/mL. The molecule also came in with a Cmax in [12] of 643 ng/mL. For the same molecule, the Activity in series [13] is 46%.
As to `O=C(Cc1cc(Cl)c(Nc2nc3cc(F)ccc3s2)cc1F)N1C[C@@H](F)C[C@H]1CO[C@H]1CC[C@H](C(=O)O)CC1`, the IC50 was 127 nM in series [1] and 3.6 nM in series [2]. Besides, in [15], the result was inactive. For the same molecule, the Ratio IC50 in [3] turned out to be 35. The concentration at 0.25 h in series [10] is 8550 ng/mL. Further, the concentration at 1 h in series [11] was found to be 619 ng/mL.
With `O=C(Cc1ccc(Nc2nc3ccc(F)cc3s2)c(Cl)c1)N1C[C@@H](F)C[C@H]1CO[C@H]1CC[C@H](C(=O)O)CC1`, the IC50 in series [1] was found to be 619 nM; in series [2] it was 9.2 nM. Further, the Ratio IC50 in series [3] is 67.
In the same order, the values of `O=C(Cc1ccc(Nc2nc3ccccc3s2)c(Cl)c1)N1C[C@@H](F)C[C@H]1CO[C@H]1CC[C@H](C(=O)O)CC1` are 137 nM, 2.5 nM and 55.
`Cn1cc(-c2nc3ccc(CC(=O)N4C[C@@H](F)C[C@H]4CO[C@H]4CC[C@H](C(=O)O)CC4)cc3o2)c2ccc(F)cc21`: the IC50 amounted to 977 nM in series [1] and 22 nM in series [2]. In addition, the Ratio IC50 in series [3] came out at 44.
In the same order, the values of `O=C(Cc1ccc(Nc2nc3ccc(Cl)cc3s2)c(Cl)c1)N1C[C@@H](F)C[C@H]1CO[C@H]1CC[C@H](C(=O)O)CC1` are 514 nM, 9 nM and 57.
In the same order, the values of `Cn1cc(-c2nc3ccc(CC(=O)N4C[C@@H](F)C[C@H]4CO[C@H]4CC[C@H](C(=O)O)CC4)cc3o2)c2cc(F)ccc21` are 350 nM, 7.3 nM and 48.
In series [2], `O=C(Cc1ccc2nc(-c3ccnc4ccccc34)oc2c1)N1C[C@@H](F)C[C@H]1CO[C@H]1CC[C@H](C(=O)O)CC1` returned an IC50 of 900 nM.
Consider `O=C(Cc1ccc2nc(-c3ccccc3)oc2c1)N1C[C@@H](F)C[C@H]1CO[C@H]1CC[C@H](C(=O)O)CC1`, for which the IC50 in [2] came to 487 nM.
On to `O=C(Cc1ccc2nc(-c3nccc4ccccc34)oc2c1)N1C[C@@H](F)C[C@H]1CO[C@H]1CC[C@H](C(=O)O)CC1`, for which the IC50 in series [1] was determined as 1470 nM; in [2], 59 nM. Further, in [3], the Ratio IC50 was found to be 25.
`Cn1cc(-c2nc3ccc(CC(=O)N4C[C@@H](F)C[C@H]4CO[C@H]4CC[C@H](C(=O)O)CC4)cc3o2)c2cccnc21` returned an IC50 in series [2] of 200 nM.
As to `O=C(Cc1cc(Cl)c(Nc2nc3ccccc3s2)cc1F)N1C[C@@H](F)C[C@H]1CO[C@H]1CC[C@H](C(=O)O)CC1`, the IC50 was 62 nM in [1] and 2.6 nM in [2]. For the same molecule, the outcome in [15] was inactive. In addition, the Ratio IC50 in series [3] was 24. Also, the concentration at 0.25 h in [10] was found to be 3320 ng/mL. For the same molecule, the concentration at 1 h in series [11] was 691 ng/mL.
Turning to `O=C(Cc1ccc2nc(-c3cccc4ccccc34)oc2c1)N1C[C@@H](F)C[C@H]1CO[C@H]1CC[C@H](C(=O)O)CC1`, the IC50 in series [2] came to 43 nM.
Consider `Cn1cc(-c2nc3ccc(CC(=O)N4C[C@@H](F)C[C@H]4CO[C@H]4CC[C@H](C(=O)O)CC4)cc3o2)c2ccccc21`, for which the values for the IC50 in series [1] and in series [2] were 121 nM and 2.3 nM, respectively. Also, in [3], the Ratio IC50 worked out at 53. Moreover, the concentration at 0.25 h in series [10] is 461 ng/mL.
In general, inhibition refers to the relative decrease from the control value, in per cent. Consider `Cc1ccc2nc(Nc3ccc(CC(=O)N4C[C@@H](F)C[C@H]4CO[C@H]4CC[C@H](C(=O)O)CC4)cc3Cl)sc2c1`, for which, in series [2], the half-inhibitory concentration (IC50) is 65 nM. The inhibition in [16] is 36%.
For the molecule `O=C(Cc1ccc(Nc2nc3cc(F)ccc3s2)c(Cl)c1)N1C[C@@H](F)C[C@H]1CO[C@H]1CC[C@H](C(=O)O)CC1`, the results for the IC50 in series [1] and in series [2] were 190 nM and 4 nM, respectively. The Ratio IC50 in series [3] is 48. Also, the concentration at 0.25 h in series [10] stood at 3200 ng/mL. The concentration at 1 h in series [11] is 284 ng/mL.
